# Assay results taken from ChEMBL document CHEMBL3817747 (J Med Chem, 2016).
# Test: Cytotoxicity against MDCK cells after 48 hrs by CellTiter 96 AQueous Non-Radioactive cell proliferation assay
# Type: cell-based, Canis lupus familiaris
# Settings: dog
# Method in brief: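 MDCK cells (1 × 10^5 cells/mL) exposed to inhibitor without virus, same steps as the antiviral assay: 48 h at 37 °C, 5% CO2, viability by MTS-type reagent, absorbance at 490 nm. CC50 is the 50% cytotoxic concentration. Highest concentration tested was 100 μM.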
row,Compound,CC50 at 48 h [µM]
1,CCC(CC)O[C@@H]1C=C(C(=O)O)C[C@H](N)[C@H]1NC(C)=O [OSELTAMIVIR CARBOXYLATE],> 100
2,CCCCCCOP(=O)(O)[C@@H]1C[C@@H]([C@@H](NC(C)=O)C(CC)CC)[C@H](NC(=N)N)C1,> 100
3,CCC(CC)[C@H](NC(C)=O)[C@@H]1[C@H](O)[C@@H](C(=O)O)C[C@H]1NC(=N)N [PERAMIVIR ANHYDROUS],> 100
4,CCCCCCOP(=O)(O)C1=C[C@@H]([C@@H](NC(C)=O)C(CC)CC)[C@H](NC(=N)N)C1,> 100
5,CCOP(=O)(O)[C@H]1C[C@@H](NC(=N)N)[C@H]([C@@H](NC(C)=O)C(CC)CC)[C@@H]1O,> 100
6,CCC(CC)[C@H](NC(C)=O)[C@@H]1C[C@@H](P(=O)(O)O)C[C@H]1NC(=N)N,> 100
7,CC(=O)N[C@H]1[C@H]([C@H](O)[C@H](O)CO)OC(C(=O)O)=C[C@@H]1NC(=N)N [ZANAMIVIR],> 100
8,CCOP(=O)(O)[C@@H]1C[C@@H]([C@@H](NC(C)=O)C(CC)CC)[C@H](NC(=N)N)C1,> 100
9,CCCCCCOP(=O)(O)[C@H]1C[C@@H](NC(=N)N)[C@H]([C@@H](NC(C)=O)C(CC)CC)[C@@H]1O,> 100
10,CCC(CC)[C@H](NC(C)=O)[C@@H]1C=C(P(=O)(O)O)C[C@H]1NC(=N)N,> 100
11,CCC(CC)[C@H](NC(C)=O)[C@@H]1[C@H](O)[C@@H](P(=O)(O)O)C[C@H]1NC(=N)N,> 100
12,CCOP(=O)(O)C1=C[C@@H]([C@@H](NC(C)=O)C(CC)CC)[C@H](NC(=N)N)C1,> 100

# Test: Prodrug conversion in rabbit serum assessed as formation of (3R,4R)-[3-((S)-1-Acetamido-2-ethylbutyl)-4-guanidinocyclopent-1-en-1-yl]phosphonic acid at 1 mM at 37 degC after 24 to 96 hrs by HPLC/ESI-HRMS analysis
# Type: ADME, Oryctolagus cuniculus
# Settings: 1000 µM
row,Compound,Drug metabolism
1,CCOP(=O)(O)C1=C[C@@H]([C@@H](NC(C)=O)C(CC)CC)[C@H](NC(=N)N)C1,metabolite_notdetected
